Assays:
[1] = Antiproliferative activity against human NPC-TW01 cells after 72 hrs by MTT assay; type: functional; conditions: NPC-TW01, 72 h
In short: (§1)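 Cells were exposed to a range of concentrations for 72 h. Compounds came from 20 mM stocks in 100% DMSO. Cells were then given MEM with 0.4 mg/mL MTT for 2 h, and formazan was read at 570 nm. GI50 was taken from percentage conversion relative to mock-treated controls and reported as mean SD of three independent experiments.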

NCI-H661 = assay: Antiproliferative activity against human NCI-H661 cells after 72 hrs by MTT assay; type: functional; conditions: NCI-H661, 72 h; in short: as §1
MT2 = assay: Antiproliferative activity against human MT2 cells after 72 hrs by MTT assay; type: functional; conditions: MT2, 72 h; in short: as §1
[2] = Cell cycle arrest in human NPC-TW01 cells assessed as accumulation at sub-G1 phase at 10.5 uM after 72 hrs by flow cytometry; type: functional, cell-based
In short: (§2)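 Exponentially growing cells were treated for 72 h. Controls received complete medium with 0.5% DMSO for 72 h. Cells were fixed, incubated with RNase and stained. DNA content was measured on a FACScan flow cytometer, and the percentage of cells in each cell-cycle phase was determined.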

[3] = Cell cycle arrest in human NPC-TW01 cells assessed as accumulation at S phase at 10.5 uM after 72 hrs by flow cytometry; type: functional, cell-based; in short: as §2
[4] = Cell cycle arrest in human NPC-TW01 cells assessed as accumulation at G2/M phase at 10.5 uM after 72 hrs by flow cytometry; type: functional, cell-based; in short: as §2
[5] = Cell cycle arrest in human NPC-TW01 cells assessed as accumulation at S phase at 6.0 uM after 72 hrs by flow cytometry; type: functional, cell-based; in short: as §2
[6] = Cell cycle arrest in human NPC-TW01 cells assessed as accumulation at sub-G1 phase at 6.0 uM after 72 hrs by flow cytometry; type: functional, cell-based; in short: as §2
[7] = Cell cycle arrest in human NPC-TW01 cells assessed as accumulation at G2/M phase at 6.0 uM after 72 hrs by flow cytometry; type: functional, cell-based; in short: as §2
[8] = Cell cycle arrest in human NPC-TW01 cells assessed as accumulation at G0/G1 phase at 6.0 uM after 72 hrs by flow cytometry; type: functional, cell-based; in short: as §2

Row | SMILES | GI50 [1] | GI50 (NCI-H661) | GI50 (MT2) | also measured
1 | O=C(COc1ccc2c(=O)cc(-c3ccccc3)oc2c1)Nc1ccc(F)cc1 | > 10 µM | 5.77 µM | 6.41 µM | 
2 | O=C(COc1ccc2c(=O)cc(-c3ccccc3)oc2c1)Nc1ccccc1 | > 10 µM | > 10 µM | > 10 µM | 
3 | O=C(COc1ccc2c(=O)cc(-c3ccccc3)oc2c1)Nc1ccc(-c2ccccc2)cc1 | 1.61 µM | 1.28 µM | 2.48 µM | 
4 | O=C(COc1ccc2c(=O)c(-c3ccccc3)coc2c1)Nc1ccc(F)cc1 | 0.55 µM | > 10 µM | 2.5 µM | 
5 | COc1ccc(NC(=O)COc2c(-c3ccccc3)oc3ccccc3c2=O)cc1 | 5.48 µM | 6.74 µM | > 10 µM | 
6 | COc1ccc(NC(=O)COc2ccc3c(=O)cc(-c4ccccc4)oc3c2)cc1 | 5.97 µM | 5.5 µM | 6.7 µM | 
7 | O=C(COc1ccc2c(=O)cc(-c3ccccc3)oc2c1)Nc1ccc2ccccc2c1 | > 10 µM | > 10 µM | > 10 µM | 
8 | COc1ccc(NC(=O)COc2ccc3oc(-c4ccccc4)cc(=O)c3c2)cc1 | 0.71 µM | 0.84 µM | 3.01 µM | Activity [2]: 3.3%; Activity [3]: 13.6%; Activity [4]: 5.3%
9 | O=c1cc(-c2ccccc2)oc2ccc(OC/C(=N\O)c3ccc(F)cc3)cc12 |  |  |  | Activity [5]: 33.2%; Activity [6]: 1.7%; Activity [7]: 42.8%; Activity [8]: 22.3%
10 | O=C(COc1c(-c2ccccc2)oc2ccccc2c1=O)Nc1ccc2ccccc2c1 | 6.52 µM | 6.5 µM | > 10 µM | 
11 | O=C(COc1ccc2oc(-c3ccccc3)cc(=O)c2c1)Nc1ccccc1 | 1.26 µM | 5.6 µM | 1.43 µM | 

From ChEMBL document CHEMBL1156563, “Synthesis and antiproliferative evaluation of amide-containing flavone and isoflavone derivatives” (Bioorg Med Chem, 2008)
